The source made the active and inactive calls. The rule behind the calls is not given here.
Experiments:
[1] = Upregulation of RARbeta2 mRNA expression in human BE(2)-C cells transfected with full-length human cloned RARbeta2 expressing pMEP4 vector at 1 uM after 24 hrs by quantitative real time PCR analysis relative to control; assay type: functional, cell-based
Procedure, shortened: (§1)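 RARβ-pMEP4 BE(2)-C cells attached 24 h in duplicate wells of 6-well plates, then exposed 24 h to compound (1 or 10 μM), 13-cis-retinoic acid (10 μM), AC261066 (10 nM) or DMSO (0.05%). Total RNA isolated, RARβ2 mRNA quantified by real-time PCR as fold change versus control.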

[2] = Anticancer activity against human BE(2)-C cells transfected with full-length human cloned RARbeta2 expressing pMEP4 vector assessed as reduction of cell viability at 1 uM after 72 hrs by Alamar blue assay; assay type: functional
Procedure, shortened: (§2)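 BE(2)-C neuroblastoma cells stably carrying RARβ cDNA in pMEP4 episomal vector, or empty pMEP4, in DMEM with L-glutamine and 10% FCS at 37 °C, 5% CO2. Cells attached 24 h in 96-well plates, then treated 72 h. Alamar blue absorbance at 570 nm, viability expressed as percentage of negative control.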

[3] = Cytotoxicity against human MRC5 cells assessed as reduction of cell viability at 1 uM after 96 hrs by alamar blue assay; assay type: cell-based; conditions: read-out: INH
Procedure, shortened: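 MRC-5 cells attached 24 h in 96-well plates, exposed to compound at 1 μM for 96 h. Viability by Alamar blue absorbance at 570 nm versus DMSO (0.5%) control.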

SH-SY5Y [4] = test: Anticancer activity against retinoid-sensitive human SH-SY5Y cells assessed as reduction of cell viability at 0.1 uM after 96 hrs by alamar blue assay; assay type: functional
Procedure, shortened: (§3)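 Alamar blue (resazurin) viability assay in SH-SY5Y or MDA-MB-231 cells grown in DMEM/L-glutamine/10% FCS, 37 °C, 5% CO2. After 24 h attachment in 6 replicate wells, cells were continuously exposed to serial dilutions for 96 h. Absorbance at 570 nm was read at 0 h and 5 h after reagent addition. Viability is % of matched 0.5% DMSO controls; mean ± SEM, three independent experiments.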

SH-SY5Y [5] = test: Anticancer activity against retinoid-sensitive human SH-SY5Y cells assessed as reduction of cell viability at 1 uM after 96 hrs by alamar blue assay; assay type: functional; procedure, shortened: as §3
[6] = Anticancer activity against human BE(2)-C cells transfected with pMEP4 empty vector assessed as reduction of cell viability at 1 uM after 72 hrs by Alamar blue assay; assay type: functional; procedure, shortened: as §2
MDA-MB-231 [7] = test: Anticancer activity against retinoid-resistant human MDA-MB-231 cells assessed as reduction of cell viability at 1 uM after 96 hrs by alamar blue assay; assay type: functional; conditions: MDA-MB-231, 96 h; procedure, shortened: as §3
[8] = Anticancer activity against human BE(2)-C cells transfected with pMEP4 empty vector assessed as reduction of cell viability at 20 uM after 72 hrs by Alamar blue assay; assay type: functional; procedure, shortened: as §2
[9] = Anticancer activity against human BE(2)-C cells transfected with full-length human cloned RARbeta2 expressing pMEP4 vector assessed as reduction of cell viability at 20 uM after 72 hrs by Alamar blue assay; assay type: functional; procedure, shortened: as §2
[10] = Anticancer activity against human BE(2)-C cells transfected with full-length human cloned RARbeta2 expressing pMEP4 vector assessed as reduction of cell viability at 5 uM after 96 hrs by Alamar blue assay relative to compound treated pMEP4 empty vector cloned cells; assay type: functional
Procedure, shortened: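 RARβ-pMEP4 and empty-vector BE(2)-C cells attached 24 h in 96-well plates, then exposed to ligand at 5 μM for 96 h. Alamar blue absorbance read at 570 nm. Viability of RARβ-transfected cells expressed relative to empty-vector cells. Mean ± SEM from at least three replicates.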

MDA-MB-231 [11] = test: Anticancer activity against retinoid-resistant human MDA-MB-231 cells assessed as reduction of cell viability at 20 uM after 96 hrs by alamar blue assay; assay type: functional; conditions: MDA-MB-231, 96 h; procedure, shortened: as §3
SH-SY5Y [12] = test: Anticancer activity against retinoid-sensitive human SH-SY5Y cells assessed as reduction of cell viability at 20 uM after 96 hrs by alamar blue assay; assay type: functional; procedure, shortened: as §3
SH-SY5Y [13] = test: Anticancer activity against retinoid-sensitive human SH-SY5Y cells assessed as reduction of cell viability at 10 uM after 96 hrs by alamar blue assay; assay type: functional; procedure, shortened: as §3
[14] = Anticancer activity against human BE(2)-C cells transfected with full-length human cloned RARbeta2 expressing pMEP4 vector assessed as reduction of cell viability at 10 uM after 72 hrs by Alamar blue assay; assay type: functional; procedure, shortened: as §2
[15] = Anticancer activity against human BE(2)-C cells transfected with pMEP4 empty vector assessed as reduction of cell viability at 10 uM after 72 hrs by Alamar blue assay; assay type: functional; procedure, shortened: as §2
[16] = Upregulation of RARbeta2 mRNA expression in human BE(2)-C cells transfected with full-length human cloned RARbeta2 expressing pMEP4 vector at 10 uM after 24 hrs by quantitative real time PCR analysis relative to control; assay type: functional, cell-based; procedure, shortened: as §1
[17] = Upregulation of RARbeta2 mRNA expression in human BE(2)-C cells transfected with full-length human cloned RARbeta2 expressing pMEP4 vector at 10 nM after 24 hrs by quantitative real time PCR analysis relative to control; assay type: functional, cell-based; procedure, shortened: as §1
SH-SY5Y [18] = test: Anticancer activity against retinoid-sensitive human SH-SY5Y cells assessed as cell viability at 0.01 to 100 uM after 96 hrs by alamar blue assay; assay type: functional, cell-based; procedure, shortened: as §3

Structure (SMILES): O=C(Cc1c[nH]c2ccccc12)Nc1nc2ccccc2s1
- fold change (FC) [1]: 2.1
- inhibition at 1 µM [2]: 50%
- cytotoxicity at 96 h, 1 µM [3]: 20%
- inhibition at 0.1 µM (SH-SY5Y [4]): 12%
- inhibition at 1 µM (SH-SY5Y [5]): 55%
- inhibition at 1 µM [6]: 38%
- inhibition at 1 µM (MDA-MB-231 [7]): 58%

Structure (SMILES): CCOc1ccc2nc(NC(=O)Cc3c[nH]c4ccccc34)sc2c1
- inhibition at 20 µM [8]: 29%
- inhibition at 20 µM [9]: 39%

Structure (SMILES): Cc1cc(C(=O)CSc2nnnn2C2CC2)c(C)n1C1CC1
- inhibition at 5 µM [10]: 20%

Structure (SMILES): Cc1ccc(NC(=O)c2cc3c(C)nn(CC(C)C)c3s2)c(O)c1
- inhibition at 5 µM [10]: 20%

Structure (SMILES): Cc1nn(CC(C)C)c2sc(C(=O)Nc3nc4ccccc4[nH]3)cc12
- inhibition at 5 µM [10]: 20%

Structure (SMILES): Cc1cccc2sc(NC(=O)CNC(=O)Cc3ccccc3)nc12
- inhibition at 5 µM [10]: 20%

Structure (SMILES): N[C@@H](Cc1ccccc1)C(=O)NCC(=O)Nc1nc2ccccc2s1
- inhibition at 20 µM (MDA-MB-231 [11]): 50%
- inhibition at 20 µM (SH-SY5Y [12]): 50%
- inhibition at 10 µM (SH-SY5Y [13]): 13%

Structure (SMILES): Cc1nnc(SCc2nnc(-c3cccs3)o2)n1-c1ccccc1
- inhibition at 5 µM [10]: 20%

Structure (SMILES): O=C(CCc1c[nH]c2ccccc12)Nc1nc2ccccc2s1
- Activity [14]: 53%
- Activity [15]: 38%
- fold change (FC) [16]: 1.5

Structure (SMILES): CC1=C(/C=C/C(C)=C/C=C/C(C)=C\C(=O)O)C(C)(C)CCC1 [ISOTRETINOIN]
- cytotoxicity at 96 h, 1 µM [3]: 10%
- fold change (FC) [16]: 9.3

Structure (SMILES): Cn1cnnc1SCc1nnc(-c2ccc(Br)s2)o1
- inhibition at 5 µM [10]: 20%

Structure (SMILES): CCCCOCCOc1nc(-c2ccc(C(=O)O)c(F)c2)sc1C
- fold change (FC) [17]: 2.7

Structure (SMILES): CC1(C)Cc2cccc(OCc3nnc(-c4ccccc4)o3)c2O1
- inhibition at 5 µM [10]: 20%

Structure (SMILES): O=C(Cc1c[nH]c2ccccc12)Nc1nc2ccc(Cl)cc2s1
- inhibition at 20 µM [8]: 43%
- inhibition at 20 µM [9]: 48%

Structure (SMILES): O=C(CCSc1ccccc1)Nc1ccc(-c2cn3ccsc3n2)cc1
- inhibition at 5 µM [10]: 20%

Structure (SMILES): O=C(Nc1nc2ccccc2s1)C(=O)c1c[nH]c2ccccc12
- Activity (SH-SY5Y [18]): inactive
